These results are taken from PubChem BioAssay.

Structures are written as SMILES. Activity calls are given as the source filed them.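 The calls were made as follows, unless noted: active = viability at or below 10% of carrier control in both of two separate runs; inconclusive = viability at or below 10% in only one of the two runs; inactive = the rest.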

Assay [1] is described as follows: Her2 expression decrease, cell viability multiplex – SKBR3 breast tumor cells, AlphaScreen, ATP viability, primary screen (AID 461;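 active = Her2 level under about 52% in both replicate screens, with viability over 70% of control, limit read from the data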;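 as to Her2 level: lower value means less Her2 protein in the cells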;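 as to viability: percent of carrier control wells set as 100% viability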). The note with it: SKBR3 Her2 protein level, 18-24 h, measured here: SKBR3 viability, ATP luminescence, at 10 µM.
The target in assay [2] is Receptor tyrosine-protein kinase erbB-2 (Homo sapiens) (UniProt P04626). The assay is described as above. The note with it: 18-24 h, at 10 µM, stronger effect = lower value.
The nature of assay [3]: reduced viability of SK-BR-3 breast cancer cells – cell-based, 24 h, human, pilot screen (AID 572).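 Also: compound exposure lasted between 18 and 24 h rather than exactly 24 h; 100% = carrier-treated control wells.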 Conditions: SK-BR-3 viability, CellTiter-Glo luminescence, at 10 µM, stronger effect = lower value. In general terms: ATP-based viability assays read luminescence as a measure of living cells.
The nature of assay [4]: HUVEC growth inhibition – cell-based, human, primary screen (AID 575;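 active = viability at or below 30% in both replicate assays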;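 also: 100% = median of untreated cell wells with 0.1% DMSO on each plate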). Conditions: HUVEC proliferation, CellTiter-Glo luminescence, 72 h; at 10 µM; stronger effect = lower value. Summed up:
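Assay system: primary human umbilical vein endothelial cells / Buffer or medium: endothelial basal medium with 2% FBS plus growth supplements / Compound dosing: one dose, 10 µM final, 0.1% DMSO / Timing: 72 h treatment at 37 °C / Signal: CTG luminescence / Benchmarks: 32 DMSO-only cell-control wells (high), 32 MePR drug-control wells (low) per plate / Plate: collagen-coated 384-well format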

Assay [5] can be described thus: H69AR cell proliferation blockers – human, duplicate replicates, primary screen (AID 580;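 active = viability at or under a set limit in both replicates, limit being median viability minus 3 SD, cut at about 48% in these data, passing the limit was not always enough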;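 also: 100% = mean luminescence of untreated wells and 0% = no signal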). The note with it: H69AR lung tumor cells viability, ATP luminescence, 72 h; at 10 µM; stronger effect = lower value.
The nature of assay [6]: MRP1 drug-resistance reversers in H69AR cells – cell-based, doxorubicin co-treatment, pilot screen (AID 601;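 active = viability loss from added drug above about 55%, and viability with drug at most 40%, in both replicates, limit read from the data, passing the limit was not always enough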). Conditions: CellTiter-Glo, 72 h, at 10 µM; for differential viability (reversal): stronger effect = higher value.
A short description of assay [7]: yeast transport mutant growth inhibition pilot in 384-well plates, post-Golgi transport modulator project (AID 636; in the data active = inhibition above about 31%). The note with it: absorbance 615 nm, about 18 h, stronger effect = higher value.
The nature of assay [8]: growth suppression of yeast trafficking mutant, preliminary HTS, modulators of trafficking downstream of Golgi apparatus project, 1536-format plate, OD 615 nm (AID 637; in the data active = inhibition above about 30%). Conditions: yeast transport mutant growth, absorbance 615 nm, 18 h; stronger effect = higher value.
The mark [9] stands for this setting: H69AR cells + 2 uM doxorubicin, measured here: viability with 2 uM doxorubicin, stronger effect = lower value.
[10] abbreviates: H69AR cells, compound alone cytotoxicity.

Receptor tyrosine-protein kinase erbB-2 (Homo sapiens), sequence (P04626 whole entry, looked up): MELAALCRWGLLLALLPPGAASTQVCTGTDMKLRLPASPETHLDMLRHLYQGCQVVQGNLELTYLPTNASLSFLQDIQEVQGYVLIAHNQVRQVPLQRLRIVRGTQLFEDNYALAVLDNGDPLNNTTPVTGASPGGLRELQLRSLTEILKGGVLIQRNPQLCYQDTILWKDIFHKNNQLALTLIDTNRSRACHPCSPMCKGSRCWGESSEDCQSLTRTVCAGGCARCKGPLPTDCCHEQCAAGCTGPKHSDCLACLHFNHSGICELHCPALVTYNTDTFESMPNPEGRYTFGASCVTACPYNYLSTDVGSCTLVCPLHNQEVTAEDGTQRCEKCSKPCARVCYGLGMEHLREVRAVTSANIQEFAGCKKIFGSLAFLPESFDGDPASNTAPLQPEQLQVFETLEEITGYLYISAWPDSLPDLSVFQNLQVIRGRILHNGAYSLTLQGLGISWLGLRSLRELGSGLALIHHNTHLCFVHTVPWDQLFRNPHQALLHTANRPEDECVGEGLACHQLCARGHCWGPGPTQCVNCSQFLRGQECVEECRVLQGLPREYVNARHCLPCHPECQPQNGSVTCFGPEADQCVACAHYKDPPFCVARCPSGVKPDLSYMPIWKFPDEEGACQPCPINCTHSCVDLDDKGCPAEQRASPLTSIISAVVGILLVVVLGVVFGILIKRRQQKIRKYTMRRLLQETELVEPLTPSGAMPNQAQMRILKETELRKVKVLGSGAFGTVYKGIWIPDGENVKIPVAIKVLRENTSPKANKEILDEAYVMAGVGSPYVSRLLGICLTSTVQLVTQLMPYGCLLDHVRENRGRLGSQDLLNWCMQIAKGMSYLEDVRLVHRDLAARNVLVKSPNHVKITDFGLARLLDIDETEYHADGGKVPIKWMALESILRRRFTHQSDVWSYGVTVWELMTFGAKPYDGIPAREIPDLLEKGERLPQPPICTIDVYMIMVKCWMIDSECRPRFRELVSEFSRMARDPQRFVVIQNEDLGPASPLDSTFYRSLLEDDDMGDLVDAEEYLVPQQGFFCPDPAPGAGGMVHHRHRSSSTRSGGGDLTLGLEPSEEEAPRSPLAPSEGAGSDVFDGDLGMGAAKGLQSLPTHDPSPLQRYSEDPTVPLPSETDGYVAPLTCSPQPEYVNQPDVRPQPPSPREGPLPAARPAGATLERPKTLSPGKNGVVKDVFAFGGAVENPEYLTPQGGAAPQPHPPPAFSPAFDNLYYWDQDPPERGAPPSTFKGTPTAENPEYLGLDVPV

What is called viability is a read-out of living cells in per cent, often relative to untreated cells. By inhibition is commonly meant the relative decrease from the control value, in per cent. Take `COc1ccc(S(=O)(=O)CCC(=O)O)cc1`: the viability is 96.5% in assay [1]; 96.5% (inactive) in assay [3]; 93.7% (inactive) in assay [4]; 106% (inactive) in assay [5]; 95.7% in assay [6] (setting [9]); 106% in assay [6] (setting [10]). In addition, in assay [2], the Her2 level was 83.5% (inactive). In assay [6] (H69AR cells + 2 uM doxorubicin), the differential viability (reversal) is 10.3% (inactive). Further, the inhibition in assay [7] was -4.05% (inactive); in assay [8] it was 2.54% (inactive).
As to `COCCN1C(=O)C(=O)/C(=C(/O)c2cccc(OC)c2)C1c1ccncc1` (stereo not given), the viability in assay [1] is 99%; in assay [3], 99% (inactive); in assay [4], 101% (inactive); in assay [5], 93% (inactive); in assay [6] (setting [9]), 96.5%; in assay [6] (setting [10]), 93%. Further, the Her2 level in assay [2] was 104% (inactive). For the same compound, the differential viability (reversal) in assay [6] (H69AR cells + 2 uM doxorubicin) was -3.51% (inactive). Further, the inhibition in assay [7] is -0.26% (inactive); in assay [8], 3.64% (inactive).
As for `Clc1ccc(OCc2nc(-c3ccccn3)no2)c(Br)c1`, the viability in assay [1] was 82.5%; in assay [3] it was 82.5% (inactive); in assay [4], 55.6% (inactive); in assay [5] it was 102% (inactive); in assay [6] (setting [9]) it was 98.4%; in assay [6] (setting [10]), 102%. Also, the Her2 level in assay [2] was 92.5% (inactive). Further, the differential viability (reversal) in assay [6] (H69AR cells + 2 uM doxorubicin) is 3.96% (inactive). Besides, the inhibition in assay [7] is -0.26% (inactive); in assay [8] it was -8.67% (inactive).
For `Cc1ccc(S(=O)(=O)C2(C(=O)Nc3cccnc3)CC2)cc1`, the viability in assay [1] is 92.5%; in assay [3], 92.5% (inactive); in assay [4] it was 91.6% (inactive); in assay [5] it was 98.4% (inactive); in assay [6] (setting [9]), 95.2%; in assay [6] (setting [10]), 98.4%. Also, the Her2 level in assay [2] was 96% (inactive). The differential viability (reversal) in assay [6] (H69AR cells + 2 uM doxorubicin) is 3.19% (inactive). Besides, the inhibition is -1.67% (inactive) in assay [7] and -8.67% (inactive) in assay [8].
Turning to `CC(=O)Nc1ccc(Cl)c(C(N)=O)c1`, the viability in assay [1] is 110%; in assay [3], 110% (inactive); in assay [4] it was 97.1% (inactive); in assay [5] it was 95.3% (inactive); in assay [6] (setting [9]) it was 86.8%; in assay [6] (setting [10]) it was 95.3%. In addition, the Her2 level in assay [2] was 108% (inactive). Also, the differential viability (reversal) in assay [6] (H69AR cells + 2 uM doxorubicin) is 8.55% (inactive). The inhibition was -3.68% (inactive) in assay [7] and 6.07% (inactive) in assay [8].
As for `Cc1cc(NC(=O)CCOc2ccccc2)no1`, the viability was 85.5% in assay [1]; 85.5% (inactive) in assay [3]; 87% (inactive) in assay [4]; 88.6% (inactive) in assay [5]; 85.7% in assay [6] (setting [9]); 88.6% in assay [6] (setting [10]). For the same compound, in assay [2], the Her2 level was 96.5% (inactive). Moreover, the differential viability (reversal) in assay [6] (H69AR cells + 2 uM doxorubicin) was 2.89% (inactive). Further, the figures for the inhibition in assay [7] and in assay [8] were -2.34% (inactive) and 1% (inactive), respectively.
`Cc1nc(CNS(=O)(=O)c2ccc3c(c2)OCCO3)cs1`: the viability in assay [1] is 96%; in assay [3] it was 96% (inactive); in assay [4] it was 105% (inactive); in assay [5], 96.6% (inactive); in assay [6] (setting [9]), 96.9%; in assay [6] (setting [10]), 96.6%. Moreover, the Her2 level in assay [2] was 142% (inactive). Besides, in assay [6] (H69AR cells + 2 uM doxorubicin), the differential viability (reversal) is -0.265% (inactive). Further, the figures for the inhibition in assay [7] and in assay [8] were 2.24% (inactive) and 9.51% (inactive), respectively.
`Cc1cc(C)cc(-n2nnc(C(=O)NCc3ccco3)c2N)c1`: the viability in assay [1] is 101%; in assay [3], 101% (inactive); in assay [4], 89.4% (inactive); in assay [5] it was 88.5% (inactive); in assay [6] (setting [9]), 93.2%; in assay [6] (setting [10]) it was 88.5%. In assay [2], the Her2 level was 82% (inactive). Moreover, in assay [6] (H69AR cells + 2 uM doxorubicin), the differential viability (reversal) is -4.65% (inactive). Also, the inhibition in assay [7] was -0.14% (inactive); in assay [8] it was -4.92% (inactive).
As to `CCn1c(SCC(=O)Nc2ccc(C(C)=O)cc2)nc2ccccc21`, the viability in assay [1] is 90%; in assay [3] it was 90% (inactive); in assay [4] it was 57% (inactive); in assay [5], 83.1% (inactive); in assay [6] (setting [9]) it was 86.7%; in assay [6] (setting [10]), 83.1%. For the same compound, the Her2 level in assay [2] is 77% (inactive). Besides, in assay [6] (H69AR cells + 2 uM doxorubicin), the differential viability (reversal) was -3.56% (inactive). For the same compound, the inhibition in assay [7] is -1.45% (inactive); in assay [8] it was -3.45% (inactive).
Consider `COc1cc(C)nc(OCCNC(=O)COc2ccc(Cl)cc2C)n1`, for which the viability in assay [1] is 96.5%; in assay [3], 96.5% (inactive); in assay [4], 95.2% (inactive); in assay [5] it was 107% (inactive); in assay [6] (setting [9]), 98%; in assay [6] (setting [10]), 107%. The Her2 level in assay [2] is 100% (inactive). In addition, the differential viability (reversal) in assay [6] (H69AR cells + 2 uM doxorubicin) is 8.69% (inactive). Moreover, the inhibition is -0.93% (inactive) in assay [7] and 1.64% (inactive) in assay [8].
Regarding `COc1ccc(OC)c(C2C3=C(CCCC3=O)Nc3c2c(=O)n(C)c(=O)n3C)c1` (stereo not given), the viability in assay [1] was 106%; in assay [3], 106% (inactive); in assay [4], 103% (inactive); in assay [5], 102% (inactive); in assay [6] (setting [9]), 107%; in assay [6] (setting [10]) it was 102%. Moreover, in assay [2], the Her2 level is 108% (inactive). For the same compound, in assay [6] (H69AR cells + 2 uM doxorubicin), the differential viability (reversal) was -5.08% (inactive). The inhibition in assay [7] was -2.24% (inactive); in assay [8], -0.33% (inactive).
For the compound `CN(Cc1ccco1)C(=O)Cn1c(=O)oc2cc(S(=O)(=O)NCc3ccccc3)ccc21`, the viability in assay [1] was 92%; in assay [3], 92% (inactive); in assay [4] it was 96.4% (inactive); in assay [5] it was 89.8% (inactive); in assay [6] (setting [9]), 93.4%; in assay [6] (setting [10]) it was 89.8%. Further, in assay [2], the Her2 level was 85.5% (inactive). In addition, the differential viability (reversal) in assay [6] (H69AR cells + 2 uM doxorubicin) is -3.67% (inactive). Besides, the inhibition in assay [7] is -2.67% (inactive); in assay [8] it was 1.8% (inactive).
With `c1ccc(Cn2nnc3c(N4CCC5(CC4)OCCO5)ncnc32)cc1`, the viability was 105% in assay [1]; 105% (inactive) in assay [3]; 103% (inactive) in assay [4]; 90.7% (inactive) in assay [5]; 99.3% in assay [6] (setting [9]); 90.7% in assay [6] (setting [10]). Besides, in assay [2], the Her2 level is 92.5% (inactive). In addition, the differential viability (reversal) in assay [6] (H69AR cells + 2 uM doxorubicin) was -8.68% (inactive). Also, the inhibition was -1.05% (inactive) in assay [7] and 4.03% (inactive) in assay [8].
As for `O=P(O)(O)c1ccccc1OCCOCCOc1ccccc1P(=O)(O)O`, the viability in assay [1] is 101%; in assay [3], 101% (inactive); in assay [4], 111% (inactive); in assay [5], 92% (inactive); in assay [6] (setting [9]), 86.1%; in assay [6] (setting [10]), 92%. The Her2 level in assay [2] is 89.5% (inactive). In addition, the differential viability (reversal) in assay [6] (H69AR cells + 2 uM doxorubicin) was 5.91% (inactive). Besides, the inhibition in assay [7] was -6.08% (inactive); in assay [8] it was 0.5% (inactive).
In the case of `COc1ccc(CNc2nc(SCC(=O)NCc3ccco3)nc3ccccc23)cc1`, the viability was 80% in assay [1]; 80% (inactive) in assay [3]; 84.6% (inactive) in assay [4]; 94.4% (inactive) in assay [5]; 76.7% in assay [6] (setting [9]); 94.4% in assay [6] (setting [10]). In addition, in assay [2], the Her2 level was 90.5% (inactive). In assay [6] (H69AR cells + 2 uM doxorubicin), the differential viability (reversal) was 17.6% (inactive). Moreover, the inhibition in assay [7] is -3.6% (inactive); in assay [8], -4.26% (inactive).
